# An excerpt weighted towards active compounds, which were near 3.6% of everything screened.
# PAFAH2 FP inh = PAFAH2 (human) inhibition. Q99487. actives 0.99% (n = 340,000). recombinant PAFAH2, FP-rhodamine activity probe, fluorescence polarization. inhibition, % at 3.39 µM. AID 492956;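 active = inhibition above the mean over all tested compounds plus 3 SD, cut at about 30% in these data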;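 note: inhibitors block probe labeling of enzyme so polarization drops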
# IMP-1 inh = inhibitors of Pseudomonas aeruginosa IMP-1 metallo-beta-lactamase; actives 0.45% (n = 290,000); purified IMP-1, nitrocefin hydrolysis, epi-absorbance fluorescence; AID 1556; inhibition, % at 5.6 µM;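 active = inhibition above the mean plus 3 SD of all compounds in the same screening run, cut at about 4.5% in these data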
#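 Assay system: purified IMP-1; Quantity: IMP-1 0.2 nM before substrate addition; Medium: HEPES buffer pH 7.1 with ZnSO4 and Brij 35; Incubation: 15 min enzyme–compound preincubation, then 25 min nitrocefin reaction, 25 °C; Signal: fluorescence quenching readout, ex 480/em 530 nm; Controls: DMSO with and without IMP-1; Repeats: singlicate testing.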
# VIM-2 inh = inhibitors of Pseudomonas aeruginosa VIM-2 metallo-beta-lactamase; purified VIM-2, nitrocefin hydrolysis, epi-absorbance fluorescence; inhibition, % at 5.6 µM; actives 0.89% (n = 290,000);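 active = inhibition above the mean of all tested compounds plus 3 SD, cutoff set per screening run, cut at about 7.5% in these data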;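 note: red hydrolysis product quenches plate fluorescence so inhibitors raise well fluorescence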
# pPAFAH FP inh = inhibitors of human plasma PAF acetylhydrolase (pPAFAH). recombinant pPAFAH, FP-rhodamine probe fluorescence polarization. inhibition, % at 3.39 µM. actives 1.5% (n = 330,000). Q13093;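 active = inhibition above the mean inhibition across the screen plus 3 SD, cut at about 25% in these data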;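 note: inhibitors block binding of the rhodamine activity-based probe so polarization drops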
# Target sequence (Q13093 whole entry, looked up): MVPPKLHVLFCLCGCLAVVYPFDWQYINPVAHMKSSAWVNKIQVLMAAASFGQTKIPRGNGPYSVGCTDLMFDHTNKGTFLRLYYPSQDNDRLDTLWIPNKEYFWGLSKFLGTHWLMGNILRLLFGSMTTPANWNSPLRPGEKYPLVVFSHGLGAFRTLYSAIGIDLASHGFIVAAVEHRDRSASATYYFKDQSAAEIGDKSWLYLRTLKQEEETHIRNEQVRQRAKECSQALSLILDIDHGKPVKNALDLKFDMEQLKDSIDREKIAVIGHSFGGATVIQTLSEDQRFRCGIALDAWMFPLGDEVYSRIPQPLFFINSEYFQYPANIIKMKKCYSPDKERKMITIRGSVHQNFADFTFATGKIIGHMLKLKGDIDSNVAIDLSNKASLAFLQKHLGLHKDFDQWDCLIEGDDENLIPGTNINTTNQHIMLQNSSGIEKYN
# PAFAH1B2 inh = PAFAH1B2 (human) inhibition. P68402. recombinant PAFAH1B2, FP-rhodamine activity probe, fluorescence polarization. inhibition, % at 3.39 µM. actives 1.2% (n = 340,000). AID 492953;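 active = inhibition above the mean of all tested compounds plus 3 SD, cut at about 24% in these data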
# PAFAH1B3 inh = PAFAH1B3 (human) inhibition; recombinant PAFAH1B3, FP-rhodamine probe, fluorescence polarization; inhibition, % at 3.39 µM; actives 0.28% (n = 340,000); AID 492972;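 active = inhibition above the screen-wide average of all tested compounds plus 3 SD, cut at about 25% in these data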
# Target sequence (Q15102 whole entry, looked up): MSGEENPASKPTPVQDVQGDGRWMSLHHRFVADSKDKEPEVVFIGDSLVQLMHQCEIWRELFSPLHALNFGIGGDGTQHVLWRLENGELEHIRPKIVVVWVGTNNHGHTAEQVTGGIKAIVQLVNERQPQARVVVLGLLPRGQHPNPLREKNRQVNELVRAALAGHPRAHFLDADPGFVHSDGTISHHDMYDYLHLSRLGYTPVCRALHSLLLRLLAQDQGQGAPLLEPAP
# PAFAH2 FP conf = PAFAH2 (human) inhibition, confirmed; shares compounds with PAFAH2 FP inh; inhibition, % at 3.39 µM; recombinant PAFAH2, FP-rhodamine activity probe, fluorescence polarization; actives 65% (n = 2,300);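 active = mean inhibition over three repeats above a set limit taken from the earlier primary screen, cut at about 30% in these data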;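 note: inhibitor blocks binding of rhodamine activity probe so polarization falls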
# Numbers stand for hits; . = inactive; / = not tested or not shown.
SMILES,PAFAH2 FP inh,IMP-1 inh,VIM-2 inh,pPAFAH FP inh,PAFAH1B2 inh,PAFAH1B3 inh,PAFAH2 FP conf
CCS(=O)c1ccccc1C(=O)OCC(=O)Nc1cccc(S(=O)(=O)N2CCCCC2)c1 (configuration not stated),59,/,/,.,.,.,53
O=[N+]([O-])c1cc(Br)c(O)c(/C=N/Nc2nnnn2-c2cccc3ccccc23)c1,35,4.8,.,34,.,.,.
Cc1cnc(C(=O)OCC(=O)Nc2ncc(Cl)cc2Cl)cn1,.,/,/,.,.,.,/
Cc1ccc(C(=O)OCC(=O)NC2CCCc3ccccc32)o1 (configuration not stated),33,/,/,.,.,.,.
O=C(COC(=O)/C=C/c1ccc(Br)o1)NC1CCCCC1,77,/,/,.,.,.,73
Cc1c(C(c2cc3c(cc2Br)OCO3)c2c(C)n(C)n(-c3ccccc3)c2=O)c(=O)n(-c2ccccc2)n1C,81,.,.,.,.,.,77
COc1ccc(CN2C(=O)c3cccnc3C2=O)cc1S(=O)(=O)N1CCOc2ccc(Cl)cc21,30,.,.,.,.,.,.
COc1cccc(CC(=O)OCC(=O)NC2(C#N)CCCCC2)c1,32,/,/,.,.,.,.
CCOC(=O)Cn1c(=O)oc2cc(S(=O)(=O)N(C)Cc3ccccc3)ccc21,.,.,.,.,.,.,/
N=C1S/C(=C\c2ccc(-c3cccc(Cl)c3)o2)C(=O)N1c1nccs1,45,.,.,.,.,.,.
CC(=O)c1ccc2c(c1)CC1(C2)Cc2cc3c(cc2C1)C(=O)CC3 (configuration not stated),.,/,/,/,.,.,/
COc1ccc(C2(C)C(C#N)C(=O)NC(=O)C2C#N)cc1 (configuration not stated),.,/,/,/,.,.,/
O=C(COc1ccccc1)OCC(=O)c1ccc(S(=O)(=O)N2CCCCC2)cc1,.,/,/,.,.,.,/
CC1CCN(S(=O)(=O)c2ccc(S(=O)(=O)NCc3ccccc3)cc2)CC1,.,.,.,.,.,.,/
CC(=O)C1CCC2C3CC(C)=C4CC(O)CCC4(C)C3CCC12C (configuration not stated),.,/,/,/,.,.,/
CC(=O)N1C(C)(C)CC(=NOC(=O)c2ccccc2)CC1(C)C,67,.,.,.,.,.,57
CCOC(=O)C1(Cc2ccccc2)CCN(C2Cc3ccccc3C2)CC1,33.2,.,.,.,.,.,.
CC1CC(C)CN(C(=O)COC(=O)/C=C/c2ccco2)C1 (configuration not stated),.,/,/,.,.,.,/
COC(=O)c1cc(Cl)c(N)cc1OC,.,.,.,.,.,.,/
CC(C)=CC(=O)OCC(=O)Nc1cc(C)cc(C)c1,81,.,.,.,.,.,85
Cc1cc(C(=O)CSc2nnc(C3CC3)n2C2CC2)c(C)n1C(C)C,.,/,/,.,.,.,/
Cc1ccc(C(=O)OCC(=O)NC2CCCC2)cc1,82,.,.,.,.,.,76
C=CCNC(=O)c1onc(CSc2cc(C)cc(C)c2)c1C(=O)O,37.8,.,.,.,.,.,.
CC(C)N(C(=O)Cn1cc(S(=O)(=O)CC(=O)Nc2ccccc2)c2ccccc21)C(C)C,.,.,.,.,.,.,/
CCC(=O)c1ccc(OCC(=O)NCC2COc3ccccc3O2)cc1 (configuration not stated),.,/,/,.,.,.,/
SMILES,PAFAH2 FP inh,IMP-1 inh,VIM-2 inh,pPAFAH FP inh,PAFAH1B2 inh,PAFAH1B3 inh,PAFAH2 FP conf
Nc1ccc(C(=O)OCC(=O)NC(=O)c2ccccc2)cc1[N+](=O)[O-],38,/,/,.,.,.,.
O=C(COC(=O)c1ccc2ncsc2c1)Nc1cccc(Cl)c1,92,/,/,.,.,.,77
CCOc1ccccc1C(=O)OCC(=O)Nc1cccc(S(=O)(=O)N2CCCC2)c1,73,/,/,.,.,.,52
N#CC1(NC(=O)COC(=O)c2ccccc2[N+](=O)[O-])CCCCC1,69,/,/,.,.,.,74
CCOC(=O)C1(CCCc2ccccc2)CCN(C(=O)CCC2=NNC(=O)CC2)CC1,.,.,.,.,.,.,/
O=[N+]([O-])c1ccc(C=Nc2cccc3ccccc23)s1,66,.,.,.,.,.,.
Cc1ccc(SC2=C(C(=O)O)CCCC2)cc1,.,.,.,.,.,.,/
O=C(COC(=O)C1=COCCO1)Nc1cccc(Oc2ccccc2)c1,90,.,.,.,.,.,74
CCC(C)Sc1nc(O)cc(=O)[nH]1 (configuration not stated),.,.,.,.,.,.,/
CCOC(=O)c1ccccc1NC(=O)C1CCCO1 (configuration not stated),42,.,.,.,.,.,.
Cc1ccc(C)c(S(=O)(=O)N2CCN(C(=O)c3ccc(-n4cncn4)c([N+](=O)[O-])c3)CC2)c1,.,/,/,.,.,.,/
COc1cc(C(=O)Nc2ccc(F)cc2Cl)ccc1OCC(=O)N1CCOCC1,.,/,/,.,.,.,/
Cc1ccc(S(=O)(=O)N2CCOCC2)cc1NC(=O)COC(=O)c1ccc(Cl)s1,44,/,/,.,.,.,32
O=c1oc(-c2ccccc2NS(=O)(=O)c2ccc3ccccc3c2)nc2ccccc12,36,.,.,.,.,.,40
CCOc1ccc(C(=O)OCC(=O)NCC2CCCO2)cc1 (configuration not stated),48,/,/,.,.,.,.
Cn1nc(-c2ccc(Cl)cc2)c2cc(C(=O)N3CCN(C(=O)c4ccco4)CC3)sc21,.,.,.,.,.,.,/
CSc1ncccc1C(=O)OCC(=O)NC1CC1,.,/,/,/,.,.,/
COc1cc(-c2ccc3c(=O)c4ccccc4sc3c2)cc(OC)c1OC,.,/,/,.,.,.,/
O=C(Sc1ccc(Cl)cc1)c1ccccn1,.,/,/,.,.,.,/
COc1ccc(NC(=O)COC(=O)/C=C/c2ccc(OC)c(S(=O)(=O)N3CCOCC3)c2)cc1,62,.,.,.,.,.,58
O=C(COC(=O)c1cc(S(=O)(=O)N2CCCC2)ccc1O)Nc1ccc(F)cc1F,42,/,/,.,.,.,.
Cn1cccc1C(=O)NCC(c1ccco1)N1CCCCC1 (configuration not stated),.,/,/,.,.,.,/
CCc1[nH]nc2c1C(c1ccncc1)C(C#N)=C(N)O2 (configuration not stated),.,.,.,.,.,.,/
Cc1ccc(NC(=O)COC(=O)CN2C(=O)C3CCCCC3C2=O)cc1C (configuration not stated),.,/,/,.,.,.,/
Cc1ccc(-c2csc3ncn(CC(=O)NCC(c4ccco4)N4CCCC4)c(=O)c23)cc1 (configuration not stated),.,/,/,.,.,.,/
O=C(COC(=O)C1=COCCO1)Nc1ccc([N+](=O)[O-])cc1C(F)(F)F,32,/,/,.,.,.,.
O=C(OCCN1CCOCC1)c1ccccc1,.,.,.,.,.,.,/

# Source: PubChem BioAssay
